Results: ChEMBL document CHEMBL1124904, “7-Oxabicyclo[2.2.1]heptyl carboxylic acids as thromboxane A2 antagonists: aza omega-chain analogues” (J Med Chem, 1990)
pIC50, pKd: −log10 of the molar value. Blank lines part the entries; values can stand above or below the compound they belong to.

Experiments:
[1] = species: Homo sapiens; experiment: Ability to inhibit platelet aggregation of human platelet-rich plasma (PRP) induced by 800 uM of AA-IPA (arachidonic acid); format: functional; settings: read-out: I50
Outline: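 Human platelet-rich plasma; aggregation triggered by arachidonic acid at 800 μM. Test acids were also checked against ADP (20 μM)-induced aggregation. I50 taken as the concentration inhibiting aggregation.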

[2] = species: Cavia porcellus; experiment: Evaluated for its potency in Guinea pig trachea (GPT) spirals in the presence of increasing concentrations; format: functional
Outline: (§1)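 Guinea pig tracheal spirals contracted by U-46,619 in cumulative dose-response curves, repeated with increasing antagonist concentrations; Kb from analysis of the rightward shift.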

[3] = target: T1, Thromboxane A2 receptor (Homo sapiens, UniProt P21731); experiment: Binding affinity was determined from the inhibition of [3H]-SQ 29,548 binding to Thromboxane A2 receptor in human platelet membranes.; format: cell membranes
T1 sequence (P21731 whole entry): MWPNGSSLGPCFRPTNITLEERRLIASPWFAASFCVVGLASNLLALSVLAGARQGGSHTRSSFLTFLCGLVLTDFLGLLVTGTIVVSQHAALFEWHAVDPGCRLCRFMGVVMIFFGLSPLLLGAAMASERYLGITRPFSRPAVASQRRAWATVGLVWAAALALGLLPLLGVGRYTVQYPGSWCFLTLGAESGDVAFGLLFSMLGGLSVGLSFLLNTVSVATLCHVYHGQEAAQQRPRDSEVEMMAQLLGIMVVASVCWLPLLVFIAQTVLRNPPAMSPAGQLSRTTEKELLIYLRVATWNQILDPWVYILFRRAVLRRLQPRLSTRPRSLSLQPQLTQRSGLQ
Outline: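 Radioligand binding to human platelet membranes with [5,6-3H2]-SQ 29,548 as tracer; Kd derived from inhibition of specific binding.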

[4] = system: Cavia porcellus; experiment: Evaluated for the percent inhibition of arachidonate-induced dynamic compliance at 3 min after dosing (0.1 mg/kg iv) in anesthetized guinea pig.; format: functional
Outline: (§2)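 Anesthetized guinea pig dosed iv with antagonist at 0.1 mg/kg (some at 1.0 mg/kg). Arachidonic acid 0.5 mg/kg iv given as challenge 3 or 60 min later. Airway resistance, dynamic compliance and blood pressure recorded; percent inhibition of each response.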

[5] = system: Cavia porcellus; experiment: Evaluated for the percent inhibition of arachidonate-induced hypertension resulting in decreases in blood pressure at 60 min after dosing (0.1 mg/kg iv) in anesthetized guinea pig.; format: functional; outline: as §2
[6] = system: Cavia porcellus; experiment: Evaluated for the percent inhibition of arachidonate-induced air-way resistance at 3 min after dosing (0.1 mg/kg iv) in anesthetized guinea pig.; format: functional; outline: as §2
[7] = species: Homo sapiens; experiment: Evaluated for ability to inhibit platelet aggregation of human platelet-rich plasma (PRP) induced by 11.9-epoxymethano-PGH2.; format: functional; settings: read-out: I50
Outline: (§3)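 Human PRP aggregation induced by U-46,619 (11,9-epoxymethano-PGH2, stable PGH2/TxA2 mimic) at 5 or 10 μM; I50 reported. Values are single determinations unless otherwise noted.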

[8] = system: Cavia porcellus; experiment: Evaluated for the percent inhibition of arachidonate-induced air-way resistance at 60 min after dosing (0.1 mg/kg iv) in anesthetized guinea pig.; format: functional; outline: as §2
[9] = species: Rattus norvegicus; experiment: Evaluated for its potency Rat aorta (RA) strips in the presence of increasing concentrations; format: functional
Outline: (§4)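 Rat aortic strips contracted by U-46,619 in cumulative dose-response curves, repeated with increasing antagonist concentrations; Kb from analysis of the rightward shift.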

[10] = system: Cavia porcellus; experiment: Evaluated for the percent inhibition of arachidonate-induced dynamic compliance at 60 min after dosing (0.1 mg/kg iv) in anesthetized guinea pig.; format: functional; outline: as §2
[11] = system: Cavia porcellus; experiment: Evaluated for the percent inhibition of arachidonate-induced hypertension resulting in decreases in blood pressure at 3 min after dosing (0.1 mg/kg iv) in anesthetized guinea pig.; format: functional; outline: as §2
[12] = species: Cavia porcellus; experiment: Evaluated for its potency in guinea pig trachea (GPT) spirals in the presence of increasing concentrations; format: functional; outline: as §1
[13] = species: Homo sapiens; experiment: Evaluated for ability to inhibit platelet aggregation of human platelet-rich plasma (PRP) induced by 11.9-epoxymethano-PGH2; format: functional; settings: read-out: I50; outline: as §3
[14] = species: Rattus norvegicus; experiment: Evaluated for its potency in rat aorta (RA) strips in the presence of increasing concentrations; format: functional; outline: as §4

Structure (SMILES): O=C(O)CCC/C=C/CC1C2CCC(O2)C1CNC(=O)CNC(=O)c1ccccc1 (configuration not stated)
pIC50 ([1]; Homo sapiens, Plasma): 5.59

Structure (SMILES): O=C(O)Cc1ccc(CCNS(=O)(=O)c2ccc(Cl)cc2)cc1 [DALTROBAN]
pIC50 ([1]; Homo sapiens, Plasma): 6.20

Structure (SMILES): O=C(O)CCC/C=C/CC1C2CCC(O2)C1CNC(=O)CCc1ccccc1 (configuration not stated)
pIC50 ([1]; Homo sapiens, Plasma): 5.48

Structure (SMILES): CCCCCCCNC(=O)CNC(=O)C1C2CCC(O2)C1C/C=C/CCCC(=O)O (configuration not stated)
pIC50 ([1]; Homo sapiens, Plasma): 4.52

Structure (SMILES): O=C(O)CCC/C=C/CC1C2CCC(O2)C1CNC(=O)CNC(=O)CSc1ccccc1 (configuration not stated)
Inhibition [11]: 287% | pKd [3]: 7.38 | Kb [12]: 2.4 nM | Inhibition [4]: 92% | Inhibition [5]: 235% | pIC50 ([1]; Homo sapiens, Plasma): 7.68 | Inhibition [6]: 98% | pIC50 [13]: 6.96 | Inhibition [8]: 53% | Kb [14]: 1.8 nM | Inhibition [10]: 42%

Structure (SMILES): O=C(O)CCC/C=C/CC1C2CCC(O2)C1CNC(=O)NCc1ccccc1 (configuration not stated)
pIC50 ([1]; Homo sapiens, Plasma): 4.59

Structure (SMILES): CCCCC(=O)NCCC(=O)NCC1C2CCC(O2)C1C/C=C/CCCC(=O)O (configuration not stated)
pIC50 ([1]; Homo sapiens, Plasma): 4.85

Structure (SMILES): O=C(O)CCC/C=C/CC1C2CCC(O2)C1CNNC(=O)Nc1ccccc1 (single isomer, unassigned; (+))
pIC50 [1]: 7.70

Structure (SMILES): CCCCCCNC(=O)CC(=O)NC1C2CCC(O2)C1C/C=C/CCCC(=O)O (configuration not stated)
pIC50 ([1]; Homo sapiens, Plasma): 3.90

Structure (SMILES): O=C(O)CCC/C=C/CC1C2CCC(O2)C1CNNC(=O)Nc1ccccc1 (racemic)
Inhibition [11]: 151% | Inhibition [4]: 96% | Inhibition [5]: 59% | pIC50 [1]: 7.05 | Inhibition [6]: 97% | Inhibition [8]: 42% | Inhibition [10]: 56%

Structure (SMILES): CCCCCNC(=O)CCNC(=O)C1C2CCC(O2)C1C/C=C/CCCC(=O)O (configuration not stated)
pIC50 ([1]; Homo sapiens, Plasma): 4.85

Structure (SMILES): O=C(O)CCC/C=C/CC1C2CCC(O2)C1CNNC(=O)Cc1ccccc1 (configuration not stated)
pIC50 ([1]; Homo sapiens, Plasma): 6.70

Structure (SMILES): COc1ccc(SCC(=O)NCC2C3CCC(O3)C2C/C=C/CCCC(=O)O)cc1 (configuration not stated)
pIC50 ([1]; Homo sapiens, Plasma): 5.85

Further lines, with some results ahead:

pIC50 ([1]; Homo sapiens, Plasma): 3.92
Structure (SMILES): CCCCCCCNC1C2CCC(O2)C1C/C=C/CCCC(=O)O (configuration not stated)

pKd [3]: 7.76 | pIC50 [1]: 6.66 | pIC50 [7]: 6.37
Structure (SMILES): CCCCCCCC(=O)NCC(=O)NCC1C2CCC(O2)C1C/C=C/CCCC(=O)O (stereo in doubt; 51)
Kb [2]: 2 nM | Inhibition [4]: 98% | Inhibition [5]: 130% | Inhibition [6]: 97% | Inhibition [8]: 79% | Kb [9]: 3.4 nM | Inhibition [10]: 74%

pIC50 ([1]; Homo sapiens, Plasma): 4.82
Structure (SMILES): CCCCCCCCC(=O)NCC1C2CCC(O2)C1C/C=C/CCCC(=O)O (configuration not stated)

pKd [3]: 7.58 | pIC50 ([1]; Homo sapiens, Plasma): 6.01 | pIC50 ([7]; Homo sapiens, Plasma): 5.02
Structure (SMILES): CCCCCC/C(S)=N/C/C(S)=N/CC1C2CC[C@@H](O2)C1C/C=C/CCCC(=O)O (some centres not stated)

pIC50 [1]: 6.05
Structure (SMILES): CCCCCC(=O)NC(C)C(=O)NCC1C2CCC(O2)C1C/C=C/CCCC(=O)O (stereo in doubt; 49)

pIC50 ([1]; Homo sapiens, Plasma): 3.47
Structure (SMILES): CCCCCNCCC1C2CCC(O2)C1C/C=C/CCCC(=O)O (configuration not stated)

pKd [3]: 8.08 | pIC50 ([1]; Homo sapiens, Plasma): 6.66 | pIC50 ([7]; Homo sapiens, Plasma): 5.96
Structure (SMILES): CCCCCCCCC(=O)NCC(=O)NCC1C2CCC(O2)C1C/C=C/CCCC(=O)O (configuration not stated)
Inhibition [11]: 252% | Kb ([2]; Cavia porcellus, Trachea): 1.4 nM | Inhibition [4]: 98% | Inhibition [5]: 138% | Inhibition [6]: 99% | Inhibition [8]: 31% | Kb ([9]; Rattus norvegicus, Aorta): 7.1 nM | Inhibition [10]: 39%
